Measurements: ChEMBL document CHEMBL5233208, “Optimization of P2Y12 Antagonist Ethyl 6-(4-((Benzylsulfonyl)carbamoyl)piperidin-1-yl)-5-cyano-2-methylnicotinate (AZD1283) Led to the Discovery of an Oral Antiplatelet Agent with Improved Druglike Properties” (J Med Chem, 2019)
The source made the active and inactive calls. The rule behind the calls is not given here.

Experiments:
[1] = Metabolic stability in human liver microsomes assessed as half life at […] measured up to 60 mins in presence of NADPH regeneration system by LC-MS/MS analysis; type: ADME, Microsome
[2] = test system: Rattus norvegicus; test: Antithrombotic activity in anesthetized Wistar rat model of FeCL3-induced carotid artery thrombosis assessed as reduction in thrombus weight by measuring inhibition of thrombosis formation at 40 mg/kg, po administered as single dose measured at 1.5 hrs post dose; type: functional; design: scale not given: the % may be the effect or the level left
Outline: (§1)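 Compounds in 0.5% CMC-Na given to Wistar rats as a single oral gavage dose (10 mL/kg). Rats anesthetized with 2% pentobarbital i.p. at 50 mg/kg and kept on a heating pad. At 1.5 h post-dose, filter paper soaked in 20% FeCl3 applied to the isolated left carotid artery for 10 min; thrombus weight recorded. Mean ± SEM, n = 10.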

[3] = test system: Rattus norvegicus; test: Antithrombotic activity in anesthetized Wistar rat model of tail-bleeding assessed as increase in bleeding weight at 10 mg/kg, po administered as single dose measured at 1.5 hrs post dose; type: functional
Outline: (§2)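 Male rats (250–300 g, n = 10 per dose) acclimatized at least 7 days, then dosed by oral gavage. At 1.5 h, anesthetized with 2% pentobarbital i.p. at 50 mg/kg. Tail transected 4 mm from the tip and immersed in saline at 37 °C; bleeding ended when no blood appeared for 30 s. Bleeding time and blood loss weight recorded as mean ± SEM.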

[4] = test system: Rattus norvegicus; test: Antithrombotic activity in anesthetized Wistar rat model of FeCL3-induced carotid artery thrombosis assessed as reduction in thrombus weight po administered as single dose measured at 1.5 hrs post dose; type: functional; outline: as §1
[5] = test system: Rattus norvegicus; test: Antithrombotic activity in anesthetized Wistar rat model of tail-bleeding assessed as increase in bleeding weight at 5 mg/kg, po administered as single dose measured at 1.5 hrs post dose; type: functional; outline: as §2
[6] = Metabolic stability in human liver microsomes assessed as intrinsic clearance at 0.1 µM measured up to 60 mins in presence of NADPH regeneration system by LC-MS/MS analysis; conditions: 1 h
[7] = AUC (0 to infinity) in Sprague-Dawley rat at 5 mg/kg,po measured up to 24 hrs by LC-MS/MS analysis; type: ADME, organism-based; design: time < 24 hrs, dose 5 mg/kg, route po; conditions: in vivo
[8] = species: Homo sapiens; test: Antiplatelet activity in human platelet-rich plasma assessed as inhibition of ADP-induced platelet aggregation by aggregometry; type: functional
Outline: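 Human PRP from healthy donors free of aspirin/NSAIDs for at least two weeks, drawn into ACD; PRP spun at 300 g for 10 min, PPP at 2000 g. Compound in 0.5% DMSO preincubated 2 min at 37 °C with stirring (900 rpm). Aggregation induced by 10 μM ADP (final) and followed optically for 5 min.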

[9] = Metabolic stability in rat liver microsomes assessed as half life at […] measured up to 60 mins in presence of NADPH regeneration system by LC-MS/MS analysis; type: ADME, Microsome
[10] = MRT in Sprague-Dawley rat at 5 mg/kg,po measured up to 24 hrs by LC-MS/MS analysis; type: ADME, organism-based; conditions: in vivo
[11] = Metabolic stability in dog liver microsomes assessed as intrinsic clearance at 0.1 µM measured up to 60 mins in presence of NADPH regeneration system by LC-MS/MS analysis; conditions: 1 h
[12] = Half life in Sprague-Dawley rat at 5 mg/kg,po measured up to 24 hrs by LC-MS/MS analysis; type: ADME, organism-based; conditions: in vivo
[13] = Tmax in Sprague-Dawley rat at 5 mg/kg,po measured up to 24 hrs by LC-MS/MS analysis; type: ADME, organism-based; conditions: in vivo
[14] = test system: Rattus norvegicus; test: Antithrombotic activity in anesthetized Wistar rat model of tail-bleeding assessed as increase in bleeding weight at 40 mg/kg, po administered as single dose measured at 1.5 hrs post dose; type: functional; outline: as §2
[15] = Metabolic stability in dog liver microsomes assessed as half life at […] measured up to 60 mins in presence of NADPH regeneration system by LC-MS/MS analysis; type: ADME, Canis lupus familiaris, Microsome
[16] = test system: Rattus norvegicus; test: Antithrombotic activity in anesthetized Wistar rat model of FeCL3-induced carotid artery thrombosis assessed as reduction in thrombus weight at 10 mg/kg, po administered as single dose measured at 1.5 hrs post dose; type: functional, organism-based; outline: as §1
[17] = test system: Rattus norvegicus; test: Antithrombotic activity in anesthetized Wistar rat model of tail-bleeding assessed as increase in bleeding time at 40 mg/kg, po administered as single dose measured at 1.5 hrs post dose; type: functional; outline: as §2
[18] = Oral bioavailability in Sprague-Dawley rat at 5 mg/kg,po measured up to 24 hrs by LC-MS/MS analysis; type: ADME, organism-based; conditions: in vivo
[19] = test system: Rattus norvegicus; test: Antithrombotic activity in anesthetized Wistar rat model of tail-bleeding assessed as increase in bleeding weight at 20 mg/kg, po administered as single dose measured at 1.5 hrs post dose; type: functional; outline: as §2
[20] = test system: Rattus norvegicus; test: Antithrombotic activity in anesthetized Wistar rat model of tail-bleeding assessed as increase in bleeding weight at […], po administered as single dose measured at 1.5 hrs post dose; type: functional
[21] = Cmax in Sprague-Dawley rat at 5 mg/kg,po measured up to 24 hrs by LC-MS/MS analysis; type: ADME, organism-based; design: time < 24 hrs, dose 5 mg/kg, route po; conditions: in vivo
[22] = Metabolic stability in rat liver microsomes assessed as intrinsic clearance at 0.1 µM measured up to 60 mins in presence of NADPH regeneration system by LC-MS/MS analysis; conditions: 1 h
[23] = test system: Rattus norvegicus; test: Antithrombotic activity in anesthetized Wistar rat model of tail-bleeding assessed as increase in bleeding time po administered as single dose measured at 1.5 hrs post dose; type: functional; outline: as §2

half-life [1]: 3.47 h
intrinsic clearance [6]: 10.1 mL/min/g
AUC(0-inf) [7]: 4120 ng·h/mL
IC50 [8]: 2940 nM
half-life [9]: 1.48 h
MRT [10]: 3.64 h
intrinsic clearance [11]: 116.3 mL/min/g
half-life [12]: 2.91 h
Tmax [13]: 0.25 h
half-life [15]: 1.62 h
bioavailability [18]: 51%
Cmax [21]: 1660 ng/mL
intrinsic clearance [22]: 10.6 mL/min/g
SMILES: Cc1ccc(CS(=O)(=O)NC(=O)C2(C)CCN(c3nc4c(cc3C#N)C(=O)OC4)CC2)cc1
Activity [2]: 56%
Activity [3]: 0.39 g
ED50 [4]: 27 mg/kg
Activity [5]: 0.31 g
Activity [14]: 0.66 g
Activity [16]: Active
Time [17]: 33.09 min
Activity [19]: 0.43 g
Activity [20]: 0.24 g
ED100 [23]: 7.58 mg/kg
